Measurements reported in publication PMC6530469 (Biochemical pharmacology, 2018).
Where two headings read alike, the source gives them in different places.

Legend:
human A3AR (hA3AR) [1] = molecular target: T1, human A3AR (hA3AR) (Homo sapiens, UniProt P0DMS8); experiment: cell-based; conditions: CHO, read-out: Stable A3AR CHO cell line^B / Emax (%)
T1 sequence (P0DMS8 1-318): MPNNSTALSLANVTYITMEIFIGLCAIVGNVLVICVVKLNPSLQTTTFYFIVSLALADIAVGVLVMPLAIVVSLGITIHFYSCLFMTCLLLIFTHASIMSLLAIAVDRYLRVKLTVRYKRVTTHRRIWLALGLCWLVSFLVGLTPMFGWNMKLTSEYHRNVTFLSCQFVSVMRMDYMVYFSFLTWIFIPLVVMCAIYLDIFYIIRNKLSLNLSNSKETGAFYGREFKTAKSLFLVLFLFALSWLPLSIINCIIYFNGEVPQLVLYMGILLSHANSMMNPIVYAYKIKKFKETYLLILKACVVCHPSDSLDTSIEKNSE

[2] = molecular target: T2, hA3AR-NanoBit-βarr2 (A3AR-LgBit with SmBit-βarr2) (Homo sapiens, UniProt P0DMS8); experiment: NanoBit βarr2 recruitment, luminescence AUC; type: cell-based
T2 sequence (P32121 whole entry partner, one chain of several): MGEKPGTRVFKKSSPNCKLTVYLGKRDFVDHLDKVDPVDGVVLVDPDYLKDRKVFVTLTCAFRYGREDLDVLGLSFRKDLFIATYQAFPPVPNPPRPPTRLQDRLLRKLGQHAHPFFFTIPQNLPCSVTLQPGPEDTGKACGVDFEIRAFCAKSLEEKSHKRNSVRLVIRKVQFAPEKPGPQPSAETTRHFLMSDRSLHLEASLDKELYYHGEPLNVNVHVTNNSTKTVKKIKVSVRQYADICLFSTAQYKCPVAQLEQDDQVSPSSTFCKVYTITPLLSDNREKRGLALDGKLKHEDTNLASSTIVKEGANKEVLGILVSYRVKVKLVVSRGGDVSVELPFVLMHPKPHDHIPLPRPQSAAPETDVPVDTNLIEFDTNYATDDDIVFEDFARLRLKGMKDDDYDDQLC

human A3AR (hA3AR) [3] = molecular target: T1, human A3AR (hA3AR); experiment: […]I-AB-MECA competition, CHO membranes; type: binding
[4] = molecular target: T2, hA3AR-NanoBit-βarr2 (A3AR-LgBit with SmBit-βarr2); experiment: cell-based; conditions: HEK-293T, read-out: Stable A3AR NanoBit® HEK293T cell line^A / Emax (%)
[5] = molecular target: T2, hA3AR-NanoBit-βarr2 (A3AR-LgBit with SmBit-βarr2); experiment: cell-based; conditions: HEK-293T, read-out: Stable A3AR NanoBit® HEK293T cell line^A / Emax (%); remark: listed apart in the source
human A3AR (hA3AR) [6] = molecular target: T1, human A3AR (hA3AR); experiment: inhibition of forskolin-stimulated cAMP, CHO cells; type: cell-based; conditions: agonism; 10 µM forskolin, 10 µM rolipram, adenosine deaminase
human A3AR (hA3AR) [7] = molecular target: T1, human A3AR (hA3AR); experiment: inhibition of forskolin-stimulated cAMP, CHO cells; type: cell-based
[8] = molecular target: T2, hA3AR-NanoBit-βarr2 (A3AR-LgBit with SmBit-βarr2); experiment: NanoBit βarr2 recruitment, luminescence AUC; type: cell-based; conditions: agonism; stable HEK293T cells, room temperature, Opti-MEM I
Summary of the method: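 Stable HEK293T line retrovirally co-transduced with A3AR-LgBit and SmBit-βarr2, FACS-sorted on co-expressed EGFP/dNGFR. Cells on PDL-coated plates at 5×10^4/well overnight (37°C, 5% CO2), washed twice, detection reagent added, luminescence equilibrated. Agonist added at final 100 pM–25 µM (≤0.5% DMSO), luminescence followed ≥90 min. DMSO solvent blank (0.001–0.5%) in each run.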

Compound: CCNC(=O)[C@H]1O[C@@H](n2cnc3c(N)ncnc32)[C@H](O)[C@@H]1O [NECA]
- Emax (human A3AR (hA3AR) [1]): 103%

Compound: CCOC(=O)[C@@]12C[C@@H]1[C@@H](n1cnc3c(NC)nc(C#Cc4ccc(Cl)s4)nc31)[C@H](O)[C@@H]2O [MRS7232]
- EC50 [2]: 50.1 nM
- Ki (human A3AR (hA3AR) [3]): 5.38 ± 0.03 nM
- Emax [4]: 13.6 ± 1.6%

Compound: CNC(=O)[C@@]12C[C@@H]1[C@@H](n1cnc3c(NCc4cccc(Cl)c4)nc(C#Cc4ccc(-c5ccccc5)cc4)nc31)[C@H](O)[C@@H]2O [MRS5679]
- EC50 [2]: 1200 nM
- Emax [4]: 46.8 ± 3.3%

Compound: NCCNC(=O)Cc1ccc(NC(=O)Cc2ccc(Nc3ncnc4c3ncn4[C@@H]3O[C@H](CO)[C@@H](O)[C@H]3O)cc2)cc1 [ADAC, N^6-[4-[[[4-[[[(2-aminoethyl)amino]carbonyl]methyl]anilino]-carbonyl]methyl]phenyl]adenosine]
- EC50 [2]: 245 nM
- Ki (human A3AR (hA3AR) [3]): 13.3 ± 3 nM
- Emax (human A3AR (hA3AR) [1]): 103 ± 4%
- Emax [5]: 73.7 ± 3.1%

Compound: O[C@@H]1[C@H](O)[C@@H]2C[C@@H]2[C@H]1n1cnc2c(NC(C3CC3)C3CC3)nc(Cl)nc21 [MRS5474]
- Emax (human A3AR (hA3AR) [1]): 56 ± 4.8%
- Emax [5]: 9.8 ± 1.2%

Compound: CCNC(=O)[C@H]1O[C@@H](n2cnc3c(N)nc(NCCc4ccc(CCC(=O)O)cc4)nc32)[C@H](O)[C@@H]1O [CGS21680]
- Emax (human A3AR (hA3AR) [1]): 98 ± 5%
- Emax [5]: 99 ± 5.5%

Compound: CNC(=O)[C@@]12C[C@@H]1[C@@H](n1cnc3c(C)nc(C#Cc4ccc(Cl)s4)nc31)[C@H](O)[C@@H]2O [MRS7195]
- Emax (human A3AR (hA3AR) [1]): 107 ± 26%
- Emax [5]: 84.5 ± 6.4%

Compound: CNC(=O)[C@@]12C[C@@H]1[C@@H](n1cnc3c(NC)nc(C#Cc4ccc(Cl)s4)cc31)[C@H](O)[C@@H]2O [MRS7173]
- EC50 [2]: 55 nM
- Ki (human A3AR (hA3AR) [3]): 1.56 ± 0.2 nM
- Emax [4]: 78.2 ± 1.8%

Compound: C[C@H](Cc1ccccc1)Nc1ncnc2c1ncn2[C@@H]1O[C@H](CO)[C@@H](O)[C@H]1O [R-PIA]
- Emax (human A3AR (hA3AR) [1]): 102 ± 6%
- Emax [5]: 56.6 ± 1.9%

Compound: OC[C@H]1O[C@@H](n2cnc3c(NC4CCCC4)nc(Cl)nc32)[C@H](O)[C@@H]1O [CCPA]
- Emax (human A3AR (hA3AR) [1]): 0%
- Emax [5]: 33.5 ± 2.7%
- LogEC50 (NA, not significantly active at 10 μM) (human A3AR (hA3AR) [6]): > 10 µM

Compound: Nc1nc(Cl)nc2c1ncn2[C@H]1[C@H](O)[C@H](O)[C@]2(CO)C[C@H]12 [MRS1873]
- Emax (human A3AR (hA3AR) [1]): 41 ± 5%
- Emax [5]: 13 ± 1.6%

Compound: C[C@@H](Cc1ccccc1)Nc1ncnc2c1ncn2[C@@H]1O[C@H](CO)[C@@H](O)[C@H]1O [S-PIA]
- Emax (human A3AR (hA3AR) [1]): 97 ± 3%
- Emax [5]: 51 ± 1.4%

Compound: CCOC(=O)[C@@]12C[C@@H]1[C@@H](n1ccc3c(NC)nc(C#Cc4ccc(Cl)s4)nc31)[C@H](O)[C@@H]2O [MRS7299]
- EC50 (human A3AR (hA3AR) [7]): > 10000 nM
- LogEC50 (NA, not significantly active at 10 μM) [8]: > 10 µM
- Emax (human A3AR (hA3AR) [1]): 1 ± 7%

Compound: CNC(=O)[C@@]12C[C@@H]1[C@@H](n1cnc3c(NC)nc(C#Cc4ccccc4Cl)nc31)[C@H](O)[C@@H]2O [MRS5663]
- EC50 [2]: 5.62 nM
- Emax [4]: 102 ± 3.6%

Compound: CNC(=O)[C@@]12C[C@@H]1[C@@H](n1cnc3c(NCc4cccc(Cl)c4)nc(C#Cc4ccc(F)c(F)c4)nc31)[C@H](O)[C@@H]2O [MRS5698]
- Emax [5]: 83.5 ± 4.6%

Compound: OC[C@H]1O[C@@H](n2cnc3c(NC4CCCC4)cc(Cl)nc32)[C@H](O)[C@@H]1O [DCCA]
- EC50 [2]: 1480 nM
- Ki (human A3AR (hA3AR) [3]): 244 ± 37 nM
- Emax [4]: 5.8 ± 0.2%

Compound: CNC(=O)[C@@]12C[C@@H]1[C@@H](n1cnc3c(NC)nc(C#Cc4ccccc4OC)nc31)[C@H](O)[C@@H]2O [MRS5967]
- EC50 [2]: 4.68 nM
- Emax [4]: 92.5 ± 2.4%

Compound: CNC(=O)[C@@]12C[C@@H]1[C@@H](n1cnc3cnc(C#Cc4ccc(Cl)s4)nc31)[C@H](O)[C@@H]2O [MRS7220]
- Emax (human A3AR (hA3AR) [1]): 97.8 ± 0.1%
- Emax [5]: 68.4 ± 5.3%

Compound: CCCNc1nc(C#Cc2ccc(Cl)s2)nc2c1ncn2[C@H]1[C@H](O)[C@H](O)[C@]2(C(=O)NC)C[C@H]12 [MRS7154]
- EC50 [2]: 21.4 nM
- Emax [4]: 94.5 ± 4.8%

Compound: CCNc1cc(C#Cc2ccc(Cl)s2)nc2c1ncn2[C@H]1[C@H](O)[C@H](O)[C@]2(C(=O)NC)C[C@H]12 [MRS7144]
- Emax (human A3AR (hA3AR) [1]): 95.5 ± 2.3%
- Emax [5]: 74.4 ± 2.3%

Compound: OC[C@H]1O[C@@H](n2cnc3c(NC4CCCC4)ncnc32)[C@H](O)[C@@H]1O [CPA]
- Emax (human A3AR (hA3AR) [1]): 97 ± 4%
- Emax [5]: 56.9 ± 3.7%

Compound: CNC(=O)[C@H]1O[C@@H](n2cnc3c(NCc4cccc(I)c4)ncnc32)[C@H](O)[C@@H]1O [IB-MECA]
- Emax [5]: 78.4 ± 2.5%

Compound: OC[C@H]1O[C@@H](n2cnc3c(Nc4ccccc4)ncnc32)[C@H](O)[C@@H]1O [N^6-phenyl-adenosine]
- EC50 [2]: 589 nM
- Ki (human A3AR (hA3AR) [3]): 14.9 ± 3.1 nM
- Emax [4]: 75.8 ± 3%

Compound: OC[C@H]1O[C@@H](n2cnc3c(NCc4ccccc4)ncnc32)[C@H](O)[C@@H]1O [N^6-benzyl-adenosine]
- EC50 [2]: 851 nM
- Emax [4]: 34.9 ± 2.3%

Compound: CNC(=O)[C@@]12C[C@@H]1[C@@H](n1cnc3c(NC)nc(C#Cc4cccs4)nc31)[C@H](O)[C@@H]2O [MRS5917]
- Emax (human A3AR (hA3AR) [1]): 97.3 ± 2.9%
- Emax [5]: 91.6 ± 3.4%

Compound: CNC(=O)[C@@]12C[C@@H]1[C@@H](n1cnc3c(NC)nc(C#Cc4ccc(Cl)s4)nc31)[C@H](O)[C@@H]2O [MRS5980]
- Emax [4]: 95 ± 4%

Compound: O[C@@H]1[C@H](O)[C@@H]2C[C@@H]2[C@H]1n1cnc2c(NCc3cccc(I)c3)nc(Cl)nc21 [MRS5127]
- EC50 (human A3AR (hA3AR) [7]): 12.6 nM
- EC50 [2]: 24.5 nM
- Emax [5]: 5.2 ± 0.4%
